# MC4R ag barr = activates human MC4R beta-arrestin recruitment; P32245; U2OS MC4R beta-arrestin complementation, luminescence; percent of melanotan II response, DMSO zero; activation, % at 8.9 µM; 360,000 compounds, 0.98% hits;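 active = activation above a per-plate cutoff, the mean activation of sample wells on that plate plus 3 SD, cut at about 8% in these data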
# MC4R antagonist = blocks human MC4R cAMP signaling. 360,000 compounds, 0.48% hits. P32245. inhibition, % at 6.5 µM. MC4R-expressing cells, MTII-stimulated cAMP, LANCE TR-FRET. AID 540295;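 active = inhibition above its plate's cutoff, the mean of tested wells on that plate plus 3 SD, cut at about 29% in these data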;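 note: 0% = Melanotan II alone and 100% = Melanotan II plus saturating MCL0020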
#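 Material: human MC4R-expressing U2OS cells. Probe or stimulus: Melanotan II challenge. Dosing: 6.5 µM single dose. Times: 30-min compound, 1-h challenge, 1-h detection, room temperature. Technique: TR-FRET with Eu-cAMP and labeled anti-cAMP, 671 nm. Replication: singlicate.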
# NTR1 agonist = activates human neurotensin receptor 1; NTR1-U2OS beta-arrestin-GFP spot imaging, agonist mode; activation, % at 20 µM; 330,000 compounds, 0.17% hits;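 active = activation at or above 40% of the spot to cytoplasm intensity ratio, with at least 20 cells analyzed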;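 note: 0% = DMSO without peptide and 100% = 100 nM NTR1 peptide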
# Hep lipid drop = modulators of hepatic lipid droplet formation; AML12 mouse hepatocytes, oleate lipid droplets, BODIPY imaging; inhibition, % at 6.5 µM; 240,000 compounds, 0.4% hits; AID 1656;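 active = lipid droplet intensity inhibited by at least 50%, with more than 500 cells counted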
#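 Test system: AML12 hepatocytes (mouse); reagent: oleate loading, 100 µM; dosing: one dose, 6.5 µM compound; incubation: overnight exposure; signal: fluorescence imaging, 20x objective, two fields per well; read-out basis: % inhibition of corrected integrated BODIPY droplet signal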
# PREPL inhibitor = inhibitors of human prolyl oligopeptidase-like enzyme PREPL; Q4J6C6; recombinant PREPL, fluorescence polarization activity-based probe; inhibition, % at 5.96 µM; 320,000 compounds, 0.68% hits; in the data active = inhibition above about 43%;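 note: 0% = enzyme with DMSO and 100% = wells lacking enzyme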
# m5-HT2A agonist = agonists of mouse serotonin 5-HT2A receptor (HTR2A); activation, % at 7.6 µM; CHO-K1 mHTR2A beta-arrestin complementation, luminescence; percent of 30 µM serotonin response; AID 624169; P35363; 360,000 compounds, 0.66% hits;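 active = activation above a run cutoff, the mean activation of all tested compounds plus 3 SD, cut at about 14% in these data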;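 note: 0% = plate median of compound wells and 100% = 30 µM serotonin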
# Target sequence (P35363 whole entry, looked up): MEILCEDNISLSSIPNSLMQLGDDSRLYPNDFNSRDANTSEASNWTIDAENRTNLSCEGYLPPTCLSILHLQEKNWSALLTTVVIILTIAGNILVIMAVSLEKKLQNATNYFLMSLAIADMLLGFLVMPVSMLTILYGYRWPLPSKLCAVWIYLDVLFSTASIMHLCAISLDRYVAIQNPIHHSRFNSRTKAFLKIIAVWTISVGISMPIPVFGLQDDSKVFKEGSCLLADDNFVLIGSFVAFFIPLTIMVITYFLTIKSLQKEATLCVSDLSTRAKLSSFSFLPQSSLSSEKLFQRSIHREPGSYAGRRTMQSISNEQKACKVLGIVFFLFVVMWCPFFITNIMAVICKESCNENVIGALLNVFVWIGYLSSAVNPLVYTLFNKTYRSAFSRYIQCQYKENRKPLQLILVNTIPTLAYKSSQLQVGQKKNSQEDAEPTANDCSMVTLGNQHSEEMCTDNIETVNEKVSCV
# MC4R barr ag = human MC4R beta-arrestin agonism confirmation. shares compounds with MC4R ag barr. U2OS MC4R beta-arrestin recruitment, luminescence; scaled DMSO 0%, Melanotan II 100%. activation, % at 8.9 µM. 2,400 compounds, 31% hits. AID 602192;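 active = mean activation across replicates above the hit cutoff set in the earlier primary screen, cut at about 8% in these data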
# MOR DOR agonist = counter-screen for MC4R agonists: agonists of mu-delta opioid heterodimer. activation, % at 9.2 µM. 2,400 compounds, 5.8% hits. U2OS PathHunter beta-arrestin, beta-gal luminescence; percent of deltorphin B response, DMSO zero. shares compounds with MC4R ag barr;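 active = mean activation across replicates exceeds the hit threshold derived in the earlier primary screen, cut at about 18% in these data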;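 note: 100% = deltorphin B at 0.9 µM final and 0% = DMSO alone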
# * marks the source's active call; other numbers are inactive results; / = no result shown. Compounds with a hit are over-represented: about 2.7% of the library has one in this group of screens.
SMILES,MC4R ag barr,MC4R antagonist,NTR1 agonist,Hep lipid drop,PREPL inhibitor,m5-HT2A agonist,MC4R barr ag,MOR DOR agonist
COc1nc(-c2ccccc2)ccc1-c1noc(-c2ccco2)n1,31*,2,4,20,5,-1,0,3
C/C(=C\C=C(C#N)C#N)c1cc(C#N)c(N)o1,14*,-15,-1,2,/,6,57*,20*
CN(C)CCN(C(=O)/C=C/c1cccs1)c1nc2ccc(Br)cc2s1,31*,4,-1,1,16,-7,12*,6
C=CCOc1cccc(/C=C/c2nc3ccccc3c(=O)[nH]2)c1,24*,3,0,/,-12,-1,0,4
Oc1ccccc1-c1nc(NCc2ccco2)c2ccccc2n1,13*,-5,10,3,16,0,6,3
CCC(=O)N(Cc1cc(=O)[nH]c2ccccc12)c1ccc(OC)cc1,0,7,-1,-26,-13,6,/,/
CC(=O)Nc1cc(-c2ccc(C(=O)N3CCOCC3)cc2)cn2c(-c3ccccc3)cnc12,25*,7,/,/,/,3,19*,1
CC(=O)c1c(C)[nH]c(C(=O)N(C)CC(=O)Nc2ccc(Cl)c(C(F)(F)F)c2)c1C,-4,12,1,-10,-3,-13,/,/
Cn1c(C(=O)O)c(CC(=O)N2CCC(Cc3ccccc3)CC2)c2ccccc21,-1,10,2,1,8,4,/,/
CCN(C(=O)COC(=O)CCCOc1ccccc1)c1c(N)n(Cc2ccccc2)c(=O)[nH]c1=O,0,-1,0,/,-11,6,/,/
CC(O)(c1ccc(F)c(F)c1)c1nc(-c2cc3ccccc3o2)cs1 (stereo unspecified),6,1,/,/,/,3,/,/
C#CCOCCOCCOCCNc1nc(N2CCN(C(=O)[C@H]([C@@H](C)CC)n3cc([C@@H](N)CC(C)C)nn3)CC2)nc(N2CCN(C(=O)[C@H](Cc3cc4ccccc4[nH]3)n3cc([C@@H](N)Cc4ccc(O)cc4)nn3)CC2)n1,/,/,3,8,43,/,/,/
CCCCN(C=O)c1c(CC)nc2c(OCC3CCCCC3)cccn12,-2,7,/,/,/,-3,/,/
O=C1COc2ccc(C(=O)COC(=O)CCSc3ccc(Cl)cc3)cc2N1,19*,6,2,-4,-4,-3,4,8
CCCCCCCN1CCN=C1N(C)C,1,5,11,/,13,0,/,/
Cc1nnc(N/N=C/c2cccc(C(F)(F)F)c2)n1N,0,7,0,/,3,8,/,/
COC(=O)c1sc(N2C(=O)C(O)=C(C(=O)c3ccc(C)o3)C2c2ccco2)nc1C (stereo unspecified),-3,6,2,-2,4,10,/,/
N#C/C(=C\c1ccc(-c2ccc(F)cc2)o1)C(=O)Nc1nc(-c2cccs2)cs1,39*,12,11,-2,8,-2,19*,1
C/C=C/C(=O)Nc1nnc(-c2ccccc2C)s1,19*,19,4,3,2,3,1,6
COc1cc(/C=C/c2nc3ccccc3c(=O)[nH]2)cc(OC)c1OC,-2,4,0,0,-2,-2,/,/
CC[C@]12c3[nH]c4cc(-c5ccco5)ccc4c3CCN1C(=O)[C@@H](CC(=O)NCCCOC)C[C@@H]2C(=O)N1CCN(C(=O)c2ccco2)CC1,0,12,-1,/,/,0,/,/
CC/C(=N/Nc1ccccc1)c1cnnc(-c2ccccc2)n1,16*,5,1,29,0,-3,21*,2
Cc1ccc(-c2cc(C(=O)OCC(=O)Nc3cc(C)on3)c3ccccc3n2)c(C)c1,12*,19,9,-1,-4,1,4,6
Cc1cccc(N2CCN(C(=S)Nc3ccc4nc(N5CCN(C)CC5)cc(C)c4c3)CC2C)c1 (stereo unspecified),14*,-5,4,-14,35,1,4,17
O=C(c1ccccc1)C1CCN(C(=O)c2c(F)cccc2F)CC1,-1,-1,0,-11,7,3,/,/
SMILES,MC4R ag barr,MC4R antagonist,NTR1 agonist,Hep lipid drop,PREPL inhibitor,m5-HT2A agonist,MC4R barr ag,MOR DOR agonist
Cc1ccc(Cl)cc1N1CCN(S(=O)(=O)c2ccc3[nH]c(=O)ccc3c2)CC1,10*,7,3,-6,-9,-2,11*,4
COc1ccc(-c2nn(-c3ccccc3)cc2/C=C/C(=O)OCC(=O)Nc2ccc(C#N)cc2)cc1,10*,3,9,-15,-2,1,-1,4
CCNC(=O)C1(C)CCN(C(=O)c2ccc(N(C)C)cc2)C1 (stereo unspecified),-1,-4,/,/,/,0,/,/
CSc1ccc(C2c3[nH]c4ccccc4c3CCN2C(=O)c2cc(C)n(C)n2)cc1 (stereo unspecified),/,/,3,44,5,/,/,/
Cc1ccccc1-c1nnc(NC(=O)CSc2nc3ccccc3s2)s1,16*,0,5,0,-17,1,10*,4
COc1ccc(-c2ccc3c(c2)S(=O)(=O)c2cccc(C(=O)NCc4cc(C)oc4C(F)(F)F)c2C3=O)cc1OC,12*,12,5,/,2,-2,27*,12
COc1ccccc1N(CC(=O)N/N=C/c1ccc(OCC(=O)NCc2ccco2)cc1)S(=O)(=O)c1ccc(C)cc1,-1,8,1,14,-24,-1,/,/
CCC(C)NC(=O)c1cn(CC)c2ccc(S(=O)(=O)N3CCCCCC3)cc2c1=O (stereo unspecified),4,4,3,25,-5,5,/,/
Cc1cccc(C)c1OCC(=O)OC/C(O)=C(\C#N)c1nc2ccccc2[nH]1,21*,3,5,-26,10,1,5,8
Oc1cccc(C(O)CNCc2ccc(OCc3ccc(Cl)cc3Cl)cc2)c1 (stereo unspecified),14*,0,5,2,18,7,27*,15
CC1CCC2(CC1)NC(=O)N(NC(=O)c1ccc(OC(C)C)cc1)C2=O (stereo unspecified),-1,-3,0,/,/,12,/,/
CN1C(=O)/C(=C/c2ccc(OCc3ccccc3F)cc2)NC1=S,20*,8,20,-5,6,3,2,5
O=C(Cc1ccc(Cl)cc1)Nc1ccc(-c2nnc(-c3ccco3)o2)cc1,12*,-2,1,/,-6,-6,13*,10
CCN(CC)CCCNC(=O)c1cn(CC)c2ccc(S(=O)(=O)N(C)C3CCCCC3)cc2c1=O,0,-2,0,16,4,3,/,/
Cc1cc(NC(=O)CN2C(=O)S/C(=C\c3ccccc3)C2=O)no1,26*,-3,2,-36,14,3,4,9
CCOC(=O)c1ccc(NC(=O)CSc2nc3ncccc3[nH]2)cc1,-3,-2,0,7,-10,-2,/,/
O=C(c1ccc(S(=O)(=O)N2CCCC2)cc1)N1CCCc2ccccc21,1,2,0,/,-11,7,/,/
Cc1oc(C(C)(C)C)cc1C(=O)N1CCN(c2ncccc2C(F)(F)F)CC1,1,5,3,-6,2,2,/,/
CCOC(=O)C1CCCN(C(=O)/C(=C/c2ccco2)NC(=O)c2ccccc2)C1 (stereo unspecified),-1,3,2,-4,-3,-1,/,/

# Screening results: PubChem, several laboratories
